Measurements taken from ChEMBL document CHEMBL4190389, “Synthesis and activity of di- or trisubstituted N-(phenoxyalkyl)- or N-{2-[2-(phenoxy)ethoxy]ethyl}piperazine derivatives on the central nervous system” (Bioorg Med Chem Lett, 2018).
Activity calls are given as the source filed them. No cut-off for these calls is given here.

Assays:
[1] = test system: Mus musculus; assay: Anxiolytic-like activity in Albino Swiss CD-1 mouse assessed as increase in number of punished crossings at 1.25 mg/kg, ip administered for 30 mins prior to test measured for 1 min by four-plate test; format: functional, organism-based
How it was run: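 Four-plate test in mice; compounds or clorazepate given i.p. 30 min before testing, vehicle 0.9% NaCl; read-out was number of punished crossings; mean ± SEM, n = 8–10 mice per group; doses compared with one-way statistics (F) against vehicle.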

[2] = test system: Mus musculus; assay: Anxiolytic-like activity in Albino Swiss CD-1 mouse assessed as increase in number of punished crossings at 5 mg/kg, ip administered for 30 mins prior to test measured for 1 min by four-plate test; format: functional, organism-based
How it was run: (§1)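 Four-plate test in mice, i.p., 30 min before test; vehicle 0.9% NaCl; doses 1.25–10 mg/kg; number of punished crossings counted; mean ± SEM, n = 8–10 mice per group; ANOVA F statistics.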

[3] = test system: Mus musculus; assay: Anxiolytic-like activity in Albino Swiss CD-1 mouse assessed as increase in number of punished crossings at 2.5 mg/kg, ip administered for 30 mins prior to test measured for 1 min by four-plate test; format: functional, organism-based; how it was run: as §1
[4] = test system: Mus musculus; assay: Antidepressant-like activity in Albino Swiss CD-1 mouse assessed as immobility time at 20 mg/kg, ip administered 30 mins prior to test measured for last 4 mins of 6 mins observation by forced swim test (reference value: 153.9 to 201.9 secs); format: functional
[5] = Protection index, ratio of TD50 for motor impairment in ip dosed Swiss albino CD-1 mouse to ED50 for protection against 50 Hz current-induced seizures in ip dosed Swiss albino CD-1 mouse; format: toxicity, organism-based, Swiss CD-1; conditions: in vivo, read-out: Ratio TD50/ED50
[6] = test system: Mus musculus; assay: Antidepressant-like activity in Albino Swiss CD-1 mouse assessed as immobility time at 10 mg/kg, ip administered 30 mins prior to test measured for last 4 mins of 6 mins observation by forced swim test (reference value: 153.9 to 201.9 secs); format: functional
[7] = target: T1, 5-hydroxytryptamine receptor 7 (Homo sapiens, UniProt P34969); assay: Displacement of [3H]LSD from recombinant human 5-HT7 receptor expressed in CHO cell membranes at 10^-5 M after 60 mins by liquid scintillation counting method
T1 sequence (P34969 whole entry): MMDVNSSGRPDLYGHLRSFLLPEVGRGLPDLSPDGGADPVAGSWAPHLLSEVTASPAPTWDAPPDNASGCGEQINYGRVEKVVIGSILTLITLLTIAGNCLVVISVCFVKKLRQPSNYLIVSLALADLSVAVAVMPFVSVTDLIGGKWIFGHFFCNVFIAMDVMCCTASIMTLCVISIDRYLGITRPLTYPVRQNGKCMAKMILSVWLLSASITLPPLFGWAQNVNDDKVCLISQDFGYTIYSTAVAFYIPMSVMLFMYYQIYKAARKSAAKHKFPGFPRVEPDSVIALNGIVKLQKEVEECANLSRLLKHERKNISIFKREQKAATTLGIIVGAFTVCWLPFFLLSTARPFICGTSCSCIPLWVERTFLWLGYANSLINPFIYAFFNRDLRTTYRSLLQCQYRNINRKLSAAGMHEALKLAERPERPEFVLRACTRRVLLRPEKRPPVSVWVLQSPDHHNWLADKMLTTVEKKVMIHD

[8] = target: T2, 5-hydroxytryptamine receptor 1A (Homo sapiens, UniProt P08908); assay: Displacement of [3H]8-OH-DPAT from recombinant human 5-HT1A receptor expressed in HEK293 cell membranes after 60 mins by liquid scintillation counting method
T2 sequence (P08908 whole entry): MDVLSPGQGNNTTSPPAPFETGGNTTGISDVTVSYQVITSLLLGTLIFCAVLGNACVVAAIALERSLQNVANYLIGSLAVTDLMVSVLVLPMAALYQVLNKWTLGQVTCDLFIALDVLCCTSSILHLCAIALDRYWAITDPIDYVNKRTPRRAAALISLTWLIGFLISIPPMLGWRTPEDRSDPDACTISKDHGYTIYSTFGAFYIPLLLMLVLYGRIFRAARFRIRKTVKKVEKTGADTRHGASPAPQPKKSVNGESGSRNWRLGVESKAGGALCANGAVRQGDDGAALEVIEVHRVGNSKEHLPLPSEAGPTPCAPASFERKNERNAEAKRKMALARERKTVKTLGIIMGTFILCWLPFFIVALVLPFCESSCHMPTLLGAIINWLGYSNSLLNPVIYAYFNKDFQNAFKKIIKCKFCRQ

[9] = Neurotoxicity in ip dosed Albino Swiss CD-1 mouse assessed as minimum dose required to induce motor impairment treated 30 mins prior to test by rotarod test; format: toxicity, organism-based; conditions: in vivo
[10] = test system: Mus musculus; assay: Anticonvulsant activity in ip dosed Albino Swiss CD-1 mouse assessed as dose required to protect against 50 Hz current-induced seizure; format: functional; conditions: Swiss CD-1, ip
[11] = test system: Mus musculus; assay: Toxicity in Albino Swiss CD-1 mouse assessed as death at 100 mg/kg, ip; format: organism-based; conditions: in vivo
How it was run: (§2)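 Deaths counted in mice during maximal electroshock (MES) seizure testing after i.p. dosing, 6 mice per dose (3 or 1 at some top doses); recorded as number dead/number tested alongside protection and rotarod motor impairment (10 rpm); untreated control group included.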

[12] = target: T3, 5-hydroxytryptamine receptor 6 (Homo sapiens, UniProt P50406); assay: Displacement of [3H]LSD from recombinant human 5-HT6 receptor expressed in CHO cells cell membranes at 10^-5 M after 60 mins by liquid scintillation counting method
T3 sequence (P50406 whole entry): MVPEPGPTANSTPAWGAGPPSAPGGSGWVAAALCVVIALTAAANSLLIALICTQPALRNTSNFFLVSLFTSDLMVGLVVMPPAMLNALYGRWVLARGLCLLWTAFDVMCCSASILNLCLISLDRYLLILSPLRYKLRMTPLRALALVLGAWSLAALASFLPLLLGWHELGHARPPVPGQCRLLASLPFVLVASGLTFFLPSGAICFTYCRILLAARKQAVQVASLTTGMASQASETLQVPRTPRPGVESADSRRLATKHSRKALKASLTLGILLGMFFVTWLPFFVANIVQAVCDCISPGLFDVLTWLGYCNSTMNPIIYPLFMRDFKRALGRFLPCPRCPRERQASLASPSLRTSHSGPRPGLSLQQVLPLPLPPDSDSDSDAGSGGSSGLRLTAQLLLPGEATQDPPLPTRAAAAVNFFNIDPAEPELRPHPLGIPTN

[13] = test system: Mus musculus; assay: Toxicity in Albino Swiss CD-1 mouse assessed as effect on locomotory activity at 1.25 to 5 mg/kg, ip administered for 30 mins prior to test measured for 1 min; format: organism-based; conditions: in vivo
[14] = target: T4, Alpha-1A adrenergic receptor (Homo sapiens) (UniProt P35348); assay: Displacement of [3H]prazosin from recombinant human alpha1 adrenoceptor expressed in CHO cell membranes at 10^-5 M after 30 mins by liquid scintillation counting method
T4 sequence (whole entry): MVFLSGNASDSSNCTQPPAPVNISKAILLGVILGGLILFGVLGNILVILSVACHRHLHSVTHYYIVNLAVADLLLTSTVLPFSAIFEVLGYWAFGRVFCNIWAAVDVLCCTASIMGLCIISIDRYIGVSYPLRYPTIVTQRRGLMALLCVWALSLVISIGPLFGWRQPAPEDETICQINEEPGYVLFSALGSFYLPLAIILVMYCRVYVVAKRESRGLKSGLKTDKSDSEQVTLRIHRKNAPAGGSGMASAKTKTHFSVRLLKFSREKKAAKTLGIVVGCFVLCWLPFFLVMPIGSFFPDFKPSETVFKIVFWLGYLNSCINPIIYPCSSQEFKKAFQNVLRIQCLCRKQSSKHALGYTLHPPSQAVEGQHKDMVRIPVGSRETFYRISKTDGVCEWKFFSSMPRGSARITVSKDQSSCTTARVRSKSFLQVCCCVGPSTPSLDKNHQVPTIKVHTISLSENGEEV

[15] = test system: Mus musculus; assay: Antidepressant-like activity in Albino Swiss CD-1 mouse assessed as immobility time at 5 mg/kg, ip administered 30 mins prior to test measured for last 4 mins of 6 mins observation by forced swim test (reference value: 153.9 to 201.9 secs); format: functional
[16] = target: T1, 5-hydroxytryptamine receptor 7; assay: biochemical; format: cell-based, CHO
[17] = test system: Mus musculus; assay: Toxicity in Albino Swiss CD-1 mouse assessed as death at 30 mg/kg, ip; format: organism-based; conditions: in vivo; how it was run: as §2
[18] = test system: Mus musculus; assay: Anxiolytic-like activity in Albino Swiss CD-1 mouse assessed as increase in number of punished crossings at 2.5 to 5 mg/kg, ip administered for 30 mins prior to test measured for 1 min by four-plate test; format: functional, organism-based; how it was run: as §1
[19] = target: T1, 5-hydroxytryptamine receptor 7; assay: Agonist activity at human 5-HT7 receptor expressed in CHO-K1 cells assessed as increase in serotonin-induced cAMP level after 1 hr by TR-FRET assay relative to serotonin; format: functional, cell-based
[20] = target: T5, Alpha-1A adrenergic receptor (Homo sapiens, UniProt P35348); assay: Displacement of [3H]prazosin from recombinant human alpha1 adrenoceptor expressed in CHO cell membranes after 30 mins by liquid scintillation counting method
T5 sequence (P35348 whole entry): T4 sequence (whole entry)

[21] = target: T6, D(2) dopamine receptor (Homo sapiens, UniProt P14416); assay: Antagonist activity at human D2 receptor expressed in CHO-K1 cells co-expressing Galphaqi5 assessed as decrease in apomorphine-induced calcium mobilization preincubated for 30 mins followed by apomorphine challenge measured for 30 secs by aequorin-derived luminescence assay; format: functional, cell-based
T6 sequence (P14416 whole entry): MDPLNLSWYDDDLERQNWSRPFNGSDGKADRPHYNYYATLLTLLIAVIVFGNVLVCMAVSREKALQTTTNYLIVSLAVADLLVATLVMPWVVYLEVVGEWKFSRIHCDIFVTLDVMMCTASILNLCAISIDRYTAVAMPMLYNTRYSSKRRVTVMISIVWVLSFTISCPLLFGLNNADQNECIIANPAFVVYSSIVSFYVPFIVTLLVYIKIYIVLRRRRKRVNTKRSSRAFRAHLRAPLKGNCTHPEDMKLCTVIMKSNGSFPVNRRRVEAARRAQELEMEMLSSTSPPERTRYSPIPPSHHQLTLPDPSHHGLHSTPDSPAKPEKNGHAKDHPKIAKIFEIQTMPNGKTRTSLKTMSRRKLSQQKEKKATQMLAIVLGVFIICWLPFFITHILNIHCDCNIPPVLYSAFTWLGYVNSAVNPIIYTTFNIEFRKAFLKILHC

[22] = target: T2, 5-hydroxytryptamine receptor 1A; assay: (§3) Antagonist activity at human 5-HT1A receptor expressed in CHO-K1 cells co-expressing Galpha16 assessed as decrease in serotonin calcium mobilization preincubated for 25 mins followed by serotonin challenge measured for 30 secs by aequorin-derived luminescence assay; format: functional, cell-based
[23] = target: T7, 5-hydroxytryptamine receptor 1A (Homo sapiens) (UniProt P08908); assay: as §3; format: functional, cell-based
T7 sequence (whole entry): T2 sequence (P08908 whole entry)

[24] = target: T1, 5-hydroxytryptamine receptor 7; assay: Antagonist activity at human 5-HT7 receptor expressed in CHO-K1 cells assessed as decrease in serotonin-induced cAMP level after 1 hr by TR-FRET assay; format: functional, cell-based
[25] = target: T6, D(2) dopamine receptor; assay: Agonist activity at human D2 receptor expressed in CHO-K1 cells co-expressing Galphaqi5 assessed as increase apomorphine-induced calcium mobilization measured for 30 secs by aequorin-derived luminescence assay relative to apomorphine; format: functional, cell-based
[26] = target: T3, 5-hydroxytryptamine receptor 6; assay: Displacement of [3H]LSD from recombinant human 5-HT6 receptor expressed in CHO cells cell membranes after 60 mins by liquid scintillation counting method
[27] = target: T8, 5-hydroxytryptamine receptor 2A (Homo sapiens, UniProt P28223); assay: biochemical; format: cell-based, HEK293
T8 sequence (P28223 whole entry): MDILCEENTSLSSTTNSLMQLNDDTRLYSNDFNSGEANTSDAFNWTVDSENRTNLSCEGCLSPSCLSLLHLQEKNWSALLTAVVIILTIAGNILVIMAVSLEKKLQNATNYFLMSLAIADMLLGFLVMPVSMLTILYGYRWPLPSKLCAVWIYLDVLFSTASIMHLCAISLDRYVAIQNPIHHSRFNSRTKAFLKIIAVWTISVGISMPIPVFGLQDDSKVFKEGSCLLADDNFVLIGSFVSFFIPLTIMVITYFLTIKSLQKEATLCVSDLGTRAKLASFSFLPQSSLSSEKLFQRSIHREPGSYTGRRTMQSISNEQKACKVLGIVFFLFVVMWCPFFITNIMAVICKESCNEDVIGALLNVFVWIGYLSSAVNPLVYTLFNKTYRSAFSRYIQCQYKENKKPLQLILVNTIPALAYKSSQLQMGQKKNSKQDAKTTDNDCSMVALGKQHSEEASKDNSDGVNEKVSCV

[28] = target: T8, 5-hydroxytryptamine receptor 2A; assay: Antagonist activity at human 5-HT2A receptor expressed in CHO-K1 cells co-expressing Galpha16 assessed as decrease in serotonin calcium mobilization preincubated for 30 mins followed by serotonin challenge measured for 30 secs by aequorin-derived luminescence assay; format: functional, cell-based
[29] = target: T1, 5-hydroxytryptamine receptor 7; assay: Antagonist activity at human 5-HT7 receptor expressed in CHO-K1 cells assessed as decrease in serotonin-induced cAMP level after 1 hr by TR-FRET assay relative to control; format: functional, cell-based
[30] = target: T7, 5-hydroxytryptamine receptor 1A (Homo sapiens); assay: Antagonist activity at human 5-HT1A receptor expressed in CHO-K1 cells co-expressing Galpha16 assessed as decrease in serotonin-induced calcium mobilization preincubated for 25 mins followed by serotonin challenge measured for 30 secs by aequorin-derived luminescence assay relative to control; format: functional, cell-based
[31] = target: T6, D(2) dopamine receptor; assay: Displacement of [3H]methylspiperonee from recombinant human D2 receptor expressed in HEK293 cells cell membranes after 60 mins by liquid scintillation counting method
[32] = target: T7, 5-hydroxytryptamine receptor 1A (Homo sapiens); assay: Agonist activity at human 5-HT1A receptor expressed in CHO-K1 cells co-expressing Galpha16 assessed as increase in calcium mobilization measured for 30 secs by aequorin-derived luminescence assay relative to serotonin; format: functional, cell-based
[33] = target: T2, 5-hydroxytryptamine receptor 1A; assay: Displacement of [3H]8-OH-DPAT from human 5-HT1A receptor expressed in HEK293 cell membranes after 1 hr
[34] = target: T8, 5-hydroxytryptamine receptor 2A; assay: Displacement of [3H]-ketanserin from recombinant human 5-HT2A receptor after 60 mins by liquid scintillation counting method
[35] = test system: Mus musculus; assay: Antidepressant-like activity in ip dosed Albino Swiss CD-1 mouse assessed as decrease in immobility time administered […] prior to test measured for last 4 mins of 6 mins observation by forced swim test (reference value: 153.9 to 201.9 secs); format: functional

Structure (SMILES): O=C(O)C1N=C(c2ccccc2)c2cc(Cl)ccc2NC1=O (configuration not stated)
- Activity [1]: Active

Structure (SMILES): Cc1cc(C)c(OCCN2CCN(CCOCCO)CC2)c(C)c1.Cl.Cl
- Activity [2]: Active
- Activity [3]: Active
- Time [4]: 128 s
- selectivity ratio [5]: 1.88
- Time [6]: 135.3 s
- inhibition [7]: inactive
- Ki [8]: 3170 nM
- TD50 at 0.5 h [9]: 85.3 mg/kg
- ED50 [10]: 45.4 mg/kg
- Activity [11]: Non-Toxic
- inhibition [12]: inactive
- Activity [13]: Non-Toxic
- inhibition [14]: inactive
- Time [15]: 152.5 s

Structure (SMILES): COc1ccccc1N1CCN(CCOCCOc2cc(C)cc(C)c2C)CC1.Cl.Cl
- Ki [16]: 89 nM
- Activity [17]: Non-Toxic
- Activity [18]: Active
- Time [4]: 156.1 s
- Emax [19]: 9%
- Time [6]: 141.9 s
- Ki [20]: 14 nM
- IC50 [21]: 78.5 nM
- Kb [21]: 23.4 nM
- IC50 [22]: 376 nM
- Kb [23]: 92.3 nM
- Ki [8]: 32 nM
- IC50 [24]: 2340 nM
- Kb [24]: 995 nM
- Emax [25]: 1%
- Activity [13]: Non-Toxic
- Ki [26]: 1540 nM
- Ki [27]: 159 nM
- Time [15]: 165.6 s
- IC50 [28]: 4010 nM
- Emax [29]: 11%
- Emax [30]: 4%
- Ki [31]: 162 nM
- Emax [32]: 5%

Structure (SMILES): COc1ccccc1N1CCN(CCCOc2c(C)cc(C)cc2C)CC1.Cl
- Ki [33]: < 1 nM
- Ki [34]: 2830 nM
- ED [35]: 5 mg/kg
